Active and inactive are the calls of the source. The calls are words filed in the database; no cut-off is given here.
Key:
[1] = Displacement of [125I]-angiotensin 2 from angiotensin AT1 receptor in VSMC of Sprague-Dawley rat thoracic aorta after 60 mins by gamma-counting; format: tissue-based
How it was run: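 VSMCs explant-cultured from SD rat thoracic aorta (collagenase digestion, DMEM + 15% FBS), passages 3-7. Cells incubated with 0.1 nM 125I-angiotensin II plus compound (final 1e-6 to 1e-12 M), 60 min, 37°C. Nonspecific binding defined with 1 µM AII. Cells washed with PBS, lysed in 0.1 M NaOH, gamma-counted. IC50 from regression of displacement curves; Ki = IC50/(1+[L]/Kd).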

[2] = test system: Rattus norvegicus; experiment: Antihypertensive activity in spontaneous hypersensitive […] rat model assessed as reduction of blood pressure at 10 mg/kg, po measured for 1 to 24 hrs; format: functional
How it was run: (§1)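 Spontaneously hypertensive rats (250-300 g), randomized into groups of 10. Compound suspended in 0.5% sodium carboxymethyl cellulose, oral dosing at 5 and 10 mg/kg; vehicle-only negative control and losartan 10 mg/kg positive control. Mean blood pressure recorded under sodium pentobarbital anesthesia (40 mg/kg, i.p.). Significance versus control at p < 0.05 or 0.01.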

[3] = test system: Rattus norvegicus; experiment: Antihypertensive activity in renal hypersensitive Sprague-Dawley rat model assessed as reduction of blood pressure at 10 mg/kg, po measured for 1 to 24 hrs; format: functional, organism-based; set-up: dose 10 mg/kg
How it was run: (§2)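 Renal hypertension induced in Sprague-Dawley rats (250-350 g) by complete ligation of the left renal artery under sodium pentobarbital (40 mg/kg); rats with SBP above 160 mmHg used. Groups of 10. Compound suspended in 0.5% sodium carboxymethyl cellulose and given orally at 5 and 10 mg/kg; vehicle control and losartan 10 mg/kg. Mean blood pressure measured under pentobarbital (40 mg/kg, i.p.) anesthesia.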

[4] = test system: Rattus norvegicus; experiment: Antihypertensive activity in spontaneous hypersensitive […] rat model assessed as reduction of blood pressure at 5 mg/kg, po measured after 4 to 5 hrs; format: functional; how it was run: as §1
[5] = test system: Rattus norvegicus; experiment: Antihypertensive activity in spontaneous hypersensitive […] rat model assessed as reduction of blood pressure at 10 mg/kg, po measured after 4 to 5 hrs; format: functional; how it was run: as §1
[6] = test system: Rattus norvegicus; experiment: Antihypertensive activity in renal hypersensitive Sprague-Dawley rat model assessed as reduction of blood pressure at 5 to 10 mg/kg, po measured for 1 to 24 hrs; format: functional, organism-based; how it was run: as §2
[7] = test system: Rattus norvegicus; experiment: Antihypertensive activity in spontaneous hypersensitive […] rat model assessed as duration of reduction of blood pressure at 5 to 10 mg/kg, po; format: functional; settings: dose mg/kg 5-10; how it was run: as §1
[8] = test system: Rattus norvegicus; experiment: Antihypertensive activity in spontaneous hypersensitive […] rat model assessed as reduction of blood pressure at <5 to 10 mg/kg, po measured for 1 to 24 hrs; format: functional, organism-based; set-up: dose 10 mg/kg; how it was run: as §1

Compound | IC50 [1] [nM] | Ki [1] [nM] | Activity [2] [mmHg] | Activity [3] | Activity [4] [mmHg] | Activity [5] [mmHg] | Activity [6] | Time [7] [h] | Activity [8]
CCCCc1nc(Cl)c(CO)n1Cc1ccc(-c2ccccc2-c2nnn[nH]2)cc1 [LOSARTAN] | 3.54 | 2.53 | 31 | Active | – | – | – | – | –
CCCc1nc2cc([N+](=O)[O-])ccc2n1Cc1ccc2c(ccn2-c2ccccc2C(=O)O)c1 | 3.32 | 2.22 | 28 | Active | – | – | – | – | –
CCCCc1nc2cc([N+](=O)[O-])ccc2n1Cc1ccc2c(ccn2-c2ccccc2C(=O)O)c1 | 5.11 | 4.89 | 32 | Active | – | – | – | – | –

Second part, led by results:

IC50 [1] [nM] | Compound | Ki [1] [nM] | Activity [2] [mmHg] | Activity [3] | Activity [4] [mmHg] | Activity [5] [mmHg] | Activity [6] | Time [7] [h] | Activity [8]
4.12 | CCc1nc2cc([N+](=O)[O-])ccc2n1Cc1cccc2c1ccn2-c1ccccc1C(=O)O | 3.04 | 30 | Active | – | – | – | – | –
1.03 | CCCCc1nc2cc([N+](=O)[O-])ccc2n1Cc1cccc2c1ccn2-c1ccccc1C(=O)O | 0.97 | – | – | 30 | 41 | Active | 24 | –
15.7 | CCCCCc1nc2cc([N+](=O)[O-])ccc2n1Cc1cccc2c1ccn2-c1ccccc1C(=O)O | 13.4 | – | – | – | – | inactive | – | inactive
5.43 | CCCc1nc2cc([N+](=O)[O-])ccc2n1Cc1cccc2c1ccn2-c1ccccc1C(=O)O | 4.23 | – | – | – | – | inactive | – | inactive

From ChEMBL document CHEMBL3232799, “Design, synthesis and biological evaluation of new 5-nitro benzimidazole derivatives as AT1 antagonists with anti-hypertension activities” (Bioorg Med Chem, 2014)
